Results published in ChEMBL document CHEMBL3994579, “Synthesis and antibacterial activity of novel 3-O-descladinosylazithromycin derivatives” (2017).
Converted amounts (≈) assume the structure as drawn.

What was measured:
Assay type in all cases: functional
Streptococcus pyogenes [1] = test: Antibacterial activity against erythromycin-resistant Streptococcus pyogenes R1 clinical isolate by broth microdilution method
Streptococcus pneumoniae [2] = test: Antibacterial activity against erythromycin-resistant Streptococcus pneumoniae AB11 expressing ermB/mefA genes by broth microdilution method
In short: (§1)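 Broth microdilution per NCCL recommendation, read as minimal inhibitory concentration, run alongside azithromycin and clarithromycin references. Strains: S. pneumoniae B1 (erythromycin-resistant, ermB), A22072 (erythromycin-resistant, mefA), AB11 (erythromycin-resistant, erm and mef); S. aureus ATCC29213 ([…]); S. epidermidis clinical isolate (penicillin-resistant, not characterized).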

Streptococcus pneumoniae [3] = test: Antibacterial activity against erythromycin-resistant Streptococcus pneumoniae A22072 expressing mefA gene by broth microdilution method; in short: as §1
Streptococcus pyogenes [4] = test: Antibacterial activity against erythromycin-susceptible Streptococcus pyogenes clinical isolate by broth microdilution method
In short: (§2)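 MICs were determined in vitro by broth microdilution following the NCCL-recommended method. Azithromycin and clarithromycin were run alongside as reference antibiotics on the same strain panel.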

Pseudomonas aeruginosa = test: Antibacterial activity against penicillin-susceptible Pseudomonas aeruginosa ATCC 27853 by broth microdilution method; in short: as §2
[5] = system: Staphylococcus epidermidis; test: Antibacterial activity against penicillin-resistant Staphylococcus epidermidis clinical isolate by broth microdilution method; in short: as §1
Bacillus subtilis = test: Antibacterial activity against erythromycin/penicillin-susceptible Bacillus subtilis ATCC 9372 by broth microdilution method; in short: as §2
Streptococcus pneumoniae [6] = test: Antibacterial activity against erythromycin-resistant Streptococcus pneumoniae B1 expressing ermB gene by broth microdilution method; in short: as §1
Escherichia coli = test: Antibacterial activity against penicillin-susceptible Escherichia coli ATCC 25922 by broth microdilution method; in short: as §2
Staphylococcus aureus [7] = test: Antibacterial activity against erythromycin-susceptible Staphylococcus aureus ATCC 25923 by broth microdilution method; in short: as §2
Staphylococcus aureus [8] = test: Antibacterial activity against […] Staphylococcus aureus ATCC 29213 by broth microdilution method; in short: as §1

Structure (SMILES) | MIC (Streptococcus pyogenes [1]) | MIC (Streptococcus pneumoniae [2]) | MIC (Streptococcus pneumoniae [3]) | MIC (Streptococcus pyogenes [4]) | MIC (Pseudomonas aeruginosa) | MIC [5] | MIC (Bacillus subtilis) | MIC (Streptococcus pneumoniae [6]) | MIC (Escherichia coli) | MIC (Staphylococcus aureus [7]) | MIC (Staphylococcus aureus [8])
CC[C@H]1OC(=O)[C@H](C)[C@@H](OC(=O)Nc2ccc(C(F)(F)F)cc2)[C@H](C)[C@@H](O[C@@H]2O[C@H](C)C[C@H](N(C)C)[C@H]2O)[C@](C)(O)C[C@@H](C)CN(C)[C@H](C)[C@H]2OC(=O)O[C@@]21C | 64 µg/mL (≈ 79.6 µM) | 4 µg/mL (≈ 4.98 µM) | 4 µg/mL (≈ 4.98 µM) | 1 µg/mL (≈ 1.24 µM) | 128 µg/mL (≈ 159 µM) | 0.25 µg/mL (≈ 0.311 µM) | 32 µg/mL (≈ 39.8 µM) | 32 µg/mL (≈ 39.8 µM) | 128 µg/mL (≈ 159 µM) | 16 µg/mL (≈ 19.9 µM) | 128 µg/mL (≈ 159 µM)
CC[C@H]1OC(=O)[C@H](C)[C@@H](O)[C@H](C)[C@@H](O[C@@H]2O[C@H](C)C[C@H](N(C)C)[C@H]2OC(=O)Nc2ccc(F)cc2)[C@](C)(O)C[C@@H](C)CN(C)[C@H](C)[C@H]2OC(=O)O[C@@]21C | 64 µg/mL (≈ 84.9 µM) | 8 µg/mL (≈ 10.6 µM) | 4 µg/mL (≈ 5.31 µM) | 1 µg/mL (≈ 1.33 µM) | 128 µg/mL (≈ 170 µM) | 64 µg/mL (≈ 84.9 µM) | 64 µg/mL (≈ 84.9 µM) | 64 µg/mL (≈ 84.9 µM) | 128 µg/mL (≈ 170 µM) | 16 µg/mL (≈ 21.2 µM) | 128 µg/mL (≈ 170 µM)
CC[C@H]1OC(=O)[C@H](C)[C@@H](OC(=O)Nc2cccc(OC)c2)[C@H](C)[C@@H](O[C@@H]2O[C@H](C)C[C@H](N(C)C)[C@H]2O)[C@](C)(O)C[C@@H](C)CN(C)[C@H](C)[C@H]2OC(=O)O[C@@]21C | 64 µg/mL (≈ 83.6 µM) | 16 µg/mL (≈ 20.9 µM) | 16 µg/mL (≈ 20.9 µM) | 2 µg/mL (≈ 2.61 µM) | 64 µg/mL (≈ 83.6 µM) | 32 µg/mL (≈ 41.8 µM) | 16 µg/mL (≈ 20.9 µM) | 64 µg/mL (≈ 83.6 µM) | 64 µg/mL (≈ 83.6 µM) | 16 µg/mL (≈ 20.9 µM) | 64 µg/mL (≈ 83.6 µM)
CC[C@H]1OC(=O)[C@H](C)[C@@H](OC(=O)n2ccnc2)[C@H](C)[C@@H](O[C@@H]2O[C@H](C)C[C@H](N(C)C)[C@H]2OC(C)=O)[C@](C)(O)C[C@@H](C)CN(C)[C@H](C)[C@H]2OC(=O)O[C@@]21C | 56 µg/mL (≈ 74.4 µM) | 256 µg/mL (≈ 340 µM) | 16 µg/mL (≈ 21.3 µM) | 8 µg/mL (≈ 10.6 µM) | 128 µg/mL (≈ 170 µM) | 128 µg/mL (≈ 170 µM) | 128 µg/mL (≈ 170 µM) | 256 µg/mL (≈ 340 µM) | 32 µg/mL (≈ 42.5 µM) | 128 µg/mL (≈ 170 µM) | 128 µg/mL (≈ 170 µM)
CC[C@H]1OC(=O)[C@H](C)[C@@H](OC(=O)Nc2cccc(C)c2)[C@H](C)[C@@H](O[C@@H]2O[C@H](C)C[C@H](N(C)C)[C@H]2O)[C@](C)(O)C[C@@H](C)CN(C)[C@H](C)[C@@H](OC(=O)NCc2ccc(OC)cc2)[C@]1(C)O | 128 µg/mL (≈ 144 µM) | 16 µg/mL (≈ 18 µM) | 8 µg/mL (≈ 9.02 µM) | 1 µg/mL (≈ 1.13 µM) | 128 µg/mL (≈ 144 µM) | 32 µg/mL (≈ 36.1 µM) | 16 µg/mL (≈ 18 µM) | 128 µg/mL (≈ 144 µM) | 128 µg/mL (≈ 144 µM) | 16 µg/mL (≈ 18 µM) | 128 µg/mL (≈ 144 µM)
CC[C@H]1OC(=O)[C@H](C)[C@@H](O)[C@H](C)[C@@H](O[C@@H]2O[C@H](C)C[C@H](N(C)C)[C@H]2OC(=O)Nc2ccccc2C)[C@](C)(O)C[C@@H](C)CN(C)[C@H](C)[C@H]2OC(=O)O[C@@]21C | 64 µg/mL (≈ 85.3 µM) | 4 µg/mL (≈ 5.33 µM) | 2 µg/mL (≈ 2.67 µM) | 0.5 µg/mL (≈ 0.667 µM) | 64 µg/mL (≈ 85.3 µM) | 16 µg/mL (≈ 21.3 µM) | 4 µg/mL (≈ 5.33 µM) | 64 µg/mL (≈ 85.3 µM) | 64 µg/mL (≈ 85.3 µM) | 4 µg/mL (≈ 5.33 µM) | 32 µg/mL (≈ 42.7 µM)
CC[C@H]1OC(=O)[C@H](C)[C@@H](OC(=O)Nc2cccc(C)c2)[C@H](C)[C@@H](O[C@@H]2O[C@H](C)C[C@H](N(C)C)[C@H]2O)[C@](C)(O)C[C@@H](C)CN(C)[C@H](C)[C@H]2OC(=O)O[C@@]21C | 32 µg/mL (≈ 42.7 µM) | 16 µg/mL (≈ 21.3 µM) | 8 µg/mL (≈ 10.7 µM) | 1 µg/mL (≈ 1.33 µM) | 64 µg/mL (≈ 85.3 µM) | 4 µg/mL (≈ 5.33 µM) | 8 µg/mL (≈ 10.7 µM) | 64 µg/mL (≈ 85.3 µM) | 64 µg/mL (≈ 85.3 µM) | 2 µg/mL (≈ 2.67 µM) | 64 µg/mL (≈ 85.3 µM)
CC[C@H]1OC(=O)[C@H](C)[C@@H](OC(=O)Nc2cccc(F)c2)[C@H](C)[C@@H](O[C@@H]2O[C@H](C)C[C@H](N(C)C)[C@H]2O)[C@](C)(O)C[C@@H](C)CN(C)[C@H](C)[C@H]2OC(=O)O[C@@]21C | 128 µg/mL (≈ 170 µM) | 32 µg/mL (≈ 42.4 µM) | 16 µg/mL (≈ 21.2 µM) | 2 µg/mL (≈ 2.65 µM) | 128 µg/mL (≈ 170 µM) | 64 µg/mL (≈ 84.9 µM) | 128 µg/mL (≈ 170 µM) | 64 µg/mL (≈ 84.9 µM) | 128 µg/mL (≈ 170 µM) | 32 µg/mL (≈ 42.4 µM) | 128 µg/mL (≈ 170 µM)
CC[C@H]1OC(=O)[C@H](C)[C@@H](O)[C@H](C)[C@@H](O[C@@H]2O[C@H](C)C[C@H](N(C)C)[C@H]2OC(=O)Nc2cccc(Cl)c2)[C@](C)(O)C[C@@H](C)CN(C)[C@H](C)[C@H]2OC(=O)O[C@@]21C | 64 µg/mL (≈ 83.1 µM) | 32 µg/mL (≈ 41.5 µM) | 8 µg/mL (≈ 10.4 µM) | 1 µg/mL (≈ 1.3 µM) | 64 µg/mL (≈ 83.1 µM) | 32 µg/mL (≈ 41.5 µM) | 8 µg/mL (≈ 10.4 µM) | 64 µg/mL (≈ 83.1 µM) | 32 µg/mL (≈ 41.5 µM) | 16 µg/mL (≈ 20.8 µM) | 128 µg/mL (≈ 166 µM)
